Converted amounts (≈) assume the structure as drawn. The source made the active and inactive calls. No cut-off for these calls is given here.
Tests used:
[1] = test system: Escherichia coli; assay: Antibacterial activity against non-beta-lactamase producing Escherichia coli ATCC 25922 after 48 hrs by microdilution broth method; format: functional, organism-based
Outline: (§1)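 Broth microdilution followed CLSI guidelines. Compound was dissolved in 95% ethanol, diluted at least 10-fold into Mueller-Hinton broth, then serially two-fold diluted from 500 to 15.6 μg/mL. Actively growing culture was added at 5 × 10^5 cells/mL. Plates ran 48 h at 37 °C, scored for visible growth at 24 and 48 h. MIC was the lowest concentration without growth. For MBC, 10 μL from each clear well was plated on MH agar. Controls were ethanol and penicillin. Triplicate.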

[2] = test system: Moraxella catarrhalis; assay: Antibacterial activity against beta-lactamase producing Moraxella catarrhalis isolate 2 after 48 hrs incubation by microdilution broth method; format: functional; details: isolate 2, 48 h; outline: as §1
[3] = test system: Staphylococcus aureus; assay: Antibacterial activity against non-beta-lactamase producing Staphylococcus aureus ATCC 25923 at 10 ug/disc after overnight incubation by disc diffusion assay; format: functional, organism-based
Outline: (§2)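 Isolates were held at −80 °C. Five colonies were suspended in Mueller-Hinton broth to a 0.5 McFarland density and swabbed onto MH agar. Discs carried 10 μg compound, applied in methanol and dried at room temperature. Plates were incubated overnight at 37 °C, and the zone of inhibition was measured in mm from the disc edge. Controls were methanol-only and penicillin discs. Run blinded, in triplicate.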

[4] = test system: Moraxella catarrhalis; assay: Antibacterial activity against beta-lactamase producing Moraxella catarrhalis isolate 5 at 10 ug/disc after overnight incubation by disc diffusion assay in presence of 1 mol equiv of glutathione; format: functional; details: read-out: IZ
[5] = test system: Pseudomonas aeruginosa; assay: Antibacterial activity against non-beta-lactamase producing Pseudomonas aeruginosa ATCC 27853 at 10 ug/disc after overnight incubation by disc diffusion assay; format: functional, organism-based; outline: as §2
[6] = test system: Moraxella catarrhalis; assay: Antibacterial activity against beta-lactamase producing Moraxella catarrhalis isolate 4 at 10 ug/disc after overnight incubation by disc diffusion assay; format: functional; outline: as §2
[7] = test system: Moraxella catarrhalis; assay: Antibacterial activity against beta-lactamase producing Moraxella catarrhalis isolate 4 at 10 ug/disc after overnight incubation by disc diffusion assay in presence of 1 mol equiv of glutathione; format: functional
[8] = test system: Enterococcus faecalis; assay: Antibacterial activity against non-beta-lactamase producing Enterococcus faecalis ATCC 29212 after 48 hrs by microdilution broth method; format: functional, organism-based; outline: as §1
[9] = test system: Moraxella catarrhalis; assay: Antibacterial activity against beta-lactamase producing Moraxella catarrhalis isolate 1 at 10 ug/disc after overnight incubation by disc diffusion assay in presence of 1 mol equiv of glutathione; format: functional
[10] = test system: Pseudomonas aeruginosa; assay: Antibacterial activity against non-beta-lactamase producing Pseudomonas aeruginosa ATCC 27853 after 48 hrs by microdilution broth method; format: functional, organism-based; outline: as §1
[11] = test system: Moraxella catarrhalis; assay: Antibacterial activity against beta-lactamase producing Moraxella catarrhalis isolate 6 at 10 ug/disc after overnight incubation by disc diffusion assay; format: functional; outline: as §2
[12] = test system: Moraxella catarrhalis; assay: Antibacterial activity against beta-lactamase producing Moraxella catarrhalis isolate 1 after 48 hrs incubation by microdilution broth method; format: functional; details: isolate 1, 48 h; outline: as §1
[13] = test system: Moraxella catarrhalis; assay: Antibacterial activity against beta-lactamase producing Moraxella catarrhalis isolate 6 at 10 ug/disc after overnight incubation by disc diffusion assay in presence of 1 mol equiv of glutathione; format: functional
[14] = test system: Moraxella catarrhalis; assay: Antibacterial activity against beta-lactamase producing Moraxella catarrhalis isolate 5 at 10 ug/disc after overnight incubation by disc diffusion assay; format: functional; details: read-out: IZ; outline: as §2
[15] = test system: Moraxella catarrhalis; assay: Antibacterial activity against beta-lactamase producing Moraxella catarrhalis isolate 5 after 48 hrs incubation by microdilution broth method; format: functional; details: isolate 5, 48 h; outline: as §1
[16] = test system: Moraxella catarrhalis; assay: Antibacterial activity against beta-lactamase producing Moraxella catarrhalis isolate 4 after 48 hrs incubation by microdilution broth method; format: functional; details: isolate 4, 48 h; outline: as §1
[17] = test system: Enterococcus faecalis; assay: Antibacterial activity against non-beta-lactamase producing Enterococcus faecalis ATCC 29212 at 10 ug/disc after overnight incubation by disc diffusion assay; format: functional, organism-based; outline: as §2
[18] = test system: Moraxella catarrhalis; assay: Antibacterial activity against beta-lactamase producing Moraxella catarrhalis isolate 3 at 10 ug/disc after overnight incubation by disc diffusion assay in presence of 1 mol equiv of glutathione; format: functional
[19] = test system: Staphylococcus aureus; assay: Antibacterial activity against non-beta-lactamase producing Staphylococcus aureus ATCC 25923 after 48 hrs by microdilution broth method; format: functional, organism-based; outline: as §1
[20] = test system: Moraxella catarrhalis; assay: Antibacterial activity against beta-lactamase producing Moraxella catarrhalis isolate 6 after 48 hrs incubation by microdilution broth method; format: functional; details: isolate 6, 48 h; outline: as §1
[21] = test system: Moraxella catarrhalis; assay: Antibacterial activity against beta-lactamase producing Moraxella catarrhalis isolate 3 after 48 hrs incubation by microdilution broth method; format: functional; details: isolate 3, 48 h; outline: as §1
[22] = test system: Moraxella catarrhalis; assay: Antibacterial activity against beta-lactamase producing Moraxella catarrhalis isolate 1 at 10 ug/disc after overnight incubation by disc diffusion assay; format: functional; outline: as §2
[23] = test system: Moraxella catarrhalis; assay: Antibacterial activity against beta-lactamase producing Moraxella catarrhalis isolate 3 at 10 ug/disc after overnight incubation by disc diffusion assay; format: functional; outline: as §2
[24] = test system: Moraxella catarrhalis; assay: Antibacterial activity against beta-lactamase producing Moraxella catarrhalis isolate 2 at 10 ug/disc after overnight incubation by disc diffusion assay; format: functional; details: read-out: IZ; outline: as §2
[25] = test system: Mycobacterium tuberculosis; assay: Antimycobacterial activity against wild type Mycobacterium tuberculosis H37Rv by Alamar blue assay; format: functional
[26] = test system: Moraxella catarrhalis; assay: Antibacterial activity against beta-lactamase producing Moraxella catarrhalis isolate 2 at 10 ug/disc after overnight incubation by disc diffusion assay in presence of 1 mol equiv of glutathione; format: functional; details: read-out: IZ
[27] = test system: Escherichia coli; assay: Antibacterial activity against non-beta-lactamase producing Escherichia coli ATCC 25922 at 10 ug/disc after overnight incubation by disc diffusion assay; format: functional, organism-based; outline: as §2
[28] = Chemical stability of the compound assessed as compound degradation after 48 hrs by NMR analysis; format: physicochemical; details: for degraded at 48 h: read-out: Drug metabolism

Compound | Activity [1] | Activity [3] | Activity [5] | inhibition zone (IZ) [6] | Activity [8] | Activity [10] | zone of inhibition at 10 µg/disc [14] [mm] | Activity [17] | Activity [19] | inhibition zone (IZ) [22] | inhibition zone (IZ) [23] | zone of inhibition at 10 µg/disc [24] [mm] | Activity [27] | degraded at 48 h [28] [%] | other results
CCC(C=O)(CC)SSC(CC)(CC)C1C(OC)C(=O)N1CC(=O)OC (racemic) | inactive | inactive | inactive | inactive | inactive | inactive | 7 | inactive | inactive | inactive | inactive | 10 | inactive |  | MBC [2]: > 500 µg/mL; zone of inhibition at 10 µg/disc [4]: 7 mm; inhibition zone (IZ) [7]: inactive; inhibition zone (IZ) [9]: inactive; inhibition zone (IZ) [11]: inactive; MBC [12]: > 500 µg/mL; inhibition zone (IZ) [13]: inactive; MBC [15]: < 15.6 µg/mL; MBC [16]: < 15.6 µg/mL; inhibition zone (IZ) [18]: inactive; MBC [20]: < 15.6 µg/mL; MBC [21]: < 15.6 µg/mL; MBC [25]: 200 µg/mL (≈ 493 µM); zone of inhibition at 10 µg/disc [26]: 7 mm
CCOC(=O)C/N=C\C(CC)(CC)SSC(/C=N/CC(=O)OCC)(CC)CC | inactive | inactive | inactive |  | inactive | inactive |  | inactive | inactive |  |  |  | inactive | 10 | 
CCOC(=O)C/N=C\C(CC)(CC)SSC(C=O)(CC)CC | inactive | inactive | inactive |  | inactive | inactive |  | inactive | inactive |  |  |  | inactive | 10 | 
CCC(C=O)(CC)SSC(/C=N\CC(=O)OC)(CC)CC | inactive | inactive | inactive |  | inactive | inactive |  | inactive | inactive |  |  |  | inactive | 10 | 
CCOC(=O)C/N=C\C(S)(CC)CC | inactive | inactive | inactive | inactive | inactive | inactive | 11 | inactive | inactive | inactive | inactive | 2 | inactive |  | Percent compound degraded ([28]; 48 h): 10%
